Measured values: ChEMBL document CHEMBL1156668, “Synthesis and antimicrobial activity of novel sulfone-linked bis heterocycles” (2008)
In brackets after ≈: the same amount, converted by molar mass.

Key:
Format in all cases: functional
Curvularia lunata [1] = experiment: Antifungal activity against Curvularia lunata at 200 ug after 48 hrs by agar disc-diffusion method; settings: read-out: IZ
Method in brief: (§1)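 Fungal strains from NCIM, Pune, were tested by disc diffusion on nutrient agar. Sterile 6 mm paper discs moistened with the compound solution in DMSO were placed on plates pre-inoculated with each fungus. Plates were incubated at 37 °C, and the inhibition-zone diameter was read after 48 h.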

Bacillus subtilis [2] = experiment: Antibacterial activity against Bacillus subtilis at 100 ug after 24 hrs by agar disc-diffusion method; settings: read-out: IZ
Method in brief: (§2)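 Agar disc diffusion on nutrient agar with bacterial strains from NCIM, Pune. Sterile 6 mm filter-paper discs were wetted with compound in DMSO and placed on plates already inoculated with each organism. Plates were incubated at 37 °C, and the diameter of the growth-inhibition zone was measured after 24 h.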

Fusarium solani [3] = experiment: Antifungal activity against Fusarium solani at 100 ug after 48 hrs by agar disc-diffusion method; settings: read-out: IZ; method in brief: as §1
Bacillus subtilis [4] = experiment: Antibacterial activity against Bacillus subtilis at 200 ug after 24 hrs by agar disc-diffusion method; settings: read-out: IZ; method in brief: as §2
Staphylococcus aureus [5] = experiment: Antibacterial activity against Staphylococcus aureus at 200 ug after 24 hrs by agar disc-diffusion method; settings: read-out: IZ; method in brief: as §2
Fusarium solani [6] = experiment: Antifungal activity against Fusarium solani at 200 ug after 48 hrs by agar disc-diffusion method; settings: read-out: IZ; method in brief: as §1
Aspergillus niger [7] = experiment: Antifungal activity against Aspergillus niger at 200 ug after 48 hrs by agar disc-diffusion method; settings: read-out: IZ; method in brief: as §1
Staphylococcus aureus [8] = experiment: Antibacterial activity against Staphylococcus aureus at 100 ug after 24 hrs by agar disc-diffusion method; settings: read-out: IZ; method in brief: as §2
Escherichia coli [9] = experiment: Antibacterial activity against Escherichia coli at 100 ug after 24 hrs by agar disc-diffusion method; settings: read-out: IZ; method in brief: as §2
Curvularia lunata [10] = experiment: Antifungal activity against Curvularia lunata at 100 ug after 48 hrs by agar disc-diffusion method; settings: read-out: IZ; method in brief: as §1
Klebsiella pneumoniae [11] = experiment: Antibacterial activity against Klebsiella pneumoniae at 200 ug after 24 hrs by agar disc-diffusion method; settings: read-out: IZ; method in brief: as §2
Aspergillus niger [12] = experiment: Antifungal activity against Aspergillus niger at 100 ug after 48 hrs by agar disc-diffusion method; settings: read-out: IZ; method in brief: as §1
Klebsiella pneumoniae [13] = experiment: Antibacterial activity against Klebsiella pneumoniae at 100 ug after 24 hrs by agar disc-diffusion method; settings: read-out: IZ; method in brief: as §2
Escherichia coli [14] = experiment: Antibacterial activity against Escherichia coli at 200 ug after 24 hrs by agar disc-diffusion method; settings: read-out: IZ; method in brief: as §2
Curvularia lunata [15] = experiment: Antifungal activity against Curvularia lunata after 48 hrs by microdilution susceptibility method
Method in brief: (§3)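 Broth microdilution with fungi from NCIM, Pune. Fungal suspensions were added to wells containing the compound and incubated at 36 °C for 48 h. MIC was recorded as the lowest concentration with no turbidity, that is, no visible growth.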

Fusarium solani [16] = experiment: Antifungal activity against Fusarium solani after 48 hrs by microdilution susceptibility method; method in brief: as §3
Aspergillus niger [17] = experiment: Antifungal activity against Aspergillus niger after 48 hrs by microdilution susceptibility method; method in brief: as §3
Staphylococcus aureus [18] = experiment: Antibacterial activity against Staphylococcus aureus after 24 hrs by microdilution susceptibility method
Method in brief: (§4)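 Microdilution susceptibility test on bacterial strains from NCIM, Pune. Microorganism suspensions were inoculated into wells containing the compound and incubated at 36 °C for 24 h. MIC was taken as the lowest concentration showing no turbidity, meaning complete inhibition of visible growth.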

Bacillus subtilis [19] = experiment: Antibacterial activity against Bacillus subtilis after 24 hrs by microdilution susceptibility method; method in brief: as §4
Escherichia coli [20] = experiment: Antibacterial activity against Escherichia coli after 24 hrs by microdilution susceptibility method; method in brief: as §4
Klebsiella pneumoniae [21] = experiment: Antibacterial activity against Klebsiella pneumoniae after 24 hrs by microdilution susceptibility method; method in brief: as §4

Compound	zone of inhibition at 200 µg/disc (Curvularia lunata [1]) [mm]	zone of inhibition at 100 µg/disc (Bacillus subtilis [2]) [mm]	zone of inhibition at 100 µg/disc (Fusarium solani [3]) [mm]	zone of inhibition at 200 µg/disc (Bacillus subtilis [4]) [mm]	zone of inhibition at 200 µg/disc (Staphylococcus aureus [5]) [mm]	zone of inhibition at 200 µg/disc (Fusarium solani [6]) [mm]	zone of inhibition at 200 µg/disc (Aspergillus niger [7]) [mm]	zone of inhibition at 100 µg/disc (Staphylococcus aureus [8]) [mm]	zone of inhibition at 100 µg/disc (Escherichia coli [9]) [mm]	zone of inhibition at 100 µg/disc (Curvularia lunata [10]) [mm]	zone of inhibition at 200 µg/disc (Klebsiella pneumoniae [11]) [mm]	zone of inhibition at 100 µg/disc (Aspergillus niger [12]) [mm]	zone of inhibition at 100 µg/disc (Klebsiella pneumoniae [13]) [mm]	zone of inhibition at 200 µg/disc (Escherichia coli [14]) [mm]	MIC (Curvularia lunata [15]) [µg/mL]	MIC (Fusarium solani [16]) [µg/mL]	MIC (Aspergillus niger [17]) [µg/mL]	MIC (Staphylococcus aureus [18]) [µg/mL]	MIC (Bacillus subtilis [19]) [µg/mL]	MIC (Escherichia coli [20]) [µg/mL]	further results
Cc1ccc([C@H]2CNN=C2S(=O)(=O)Cc2nnc(S)o2)cc1	18	13	16	16	15	20	21	12	12	16	12	17	10	14							
O=S(=O)(Cc1nnc(S)o1)C1=NNC[C@@H]1c1ccc(Cl)cc1	19	15	15	18	17	18	18	13	11	16	14	14	11	13							
O=S(=O)(Cc1nnc(S)o1)C1=NNC[C@@H]1c1ccccc1	22	13	17	15	16	19	21	14	15	17	16	16	14	18							
CC(=O)N1CCN(c2ccc(OCC3COC(Cn4ccnc4)(c4ccc(Cl)cc4Cl)O3)cc2)CC1 (stereo not drawn) [KETOCONAZOLE]	44		38			42	39			41		36			6.25 (≈ 11.8 µM)	12.5 (≈ 23.5 µM)	6.25 (≈ 11.8 µM)				
Cc1ccc([C@H]2CNN=C2S(=O)(=O)Cc2nnc(S)s2)cc1	23	16	24	19	17	26	24	14	18	20	19	22	16	21							
O=S(=O)(Cc1nnc(S)s1)C1=NNC[C@@H]1c1ccccc1	29	20	22	23	21	24	28	18	15	26	20	25	17	20							
Nn1c(S)nnc1CS(=O)(=O)C1=NNC[C@@H]1c1ccccc1	41	31	39	33	30	44	39	28	22	37	24	36	21	25	100 (≈ 295 µM)	100 (≈ 295 µM)	100 (≈ 295 µM)	25 (≈ 73.9 µM)	25 (≈ 73.9 µM)	50 (≈ 148 µM)	MIC (Klebsiella pneumoniae [21]): 100 µg/mL (≈ 295 µM)
Cc1ccc([C@H]2CNN=C2S(=O)(=O)Cc2nnc(S)n2N)cc1	39	27	32	29	28	37	38	25	24	34	24	35	22	26							
O=C(N[C@H](CO)[C@H](O)c1ccc([N+](=O)[O-])cc1)C(Cl)Cl [CHLORAMPHENICOL]		38		41	39			35	40		45		42	44				6.25 (≈ 19.3 µM)	6.25 (≈ 19.3 µM)	6.25 (≈ 19.3 µM)	MIC (Klebsiella pneumoniae [21]): 12.5 µg/mL (≈ 38.7 µM)
Nn1c(S)nnc1CS(=O)(=O)C1=NNC[C@@H]1c1ccc(Cl)cc1	42	34	40	36	35	43	40	32	23	39	28	36	26	25	12.5 (≈ 33.5 µM)	25 (≈ 67 µM)	25 (≈ 67 µM)	12.5 (≈ 33.5 µM)	12.5 (≈ 33.5 µM)	50 (≈ 134 µM)	MIC (Klebsiella pneumoniae [21]): 50 µg/mL (≈ 134 µM)
O=S(=O)(Cc1nnc(S)s1)C1=NNC[C@@H]1c1ccc(Cl)cc1	26	28	28	31	29	31	29	25	22	23	26	26	24	27	100 (≈ 267 µM)	100 (≈ 267 µM)	200 (≈ 533 µM)	100 (≈ 267 µM)	200 (≈ 533 µM)	200 (≈ 533 µM)	MIC (Klebsiella pneumoniae [21]): 200 µg/mL (≈ 533 µM)
